This is an account of results in PubChem BioAssay.

Activity calls are given as the source filed them.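 The calls were made as follows, unless noted: active = fluorescence slope after compound addition differing from the mean of all tested samples at 99.7% confidence, mostly higher but some lower; inactive = the rest.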

A short description of experiment [1]: inhibitors of TNFa-induced NFkB p65 translocation, primary screen, imaging, HUVEC, MLSMR starter and 10KST1 sets (AID 438;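 active = inhibition above 20% together with a positive visual image hit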;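 also: compound added about 3h40 before a 20 min TNFalpha stimulation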;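 as to inhibition: signal is the nuclear over cytoplasmic p65 intensity ratio per well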). Particulars: HUVEC TNFa-induced p65 nuclear translocation; cell count: measured here: nuclei count (cytotoxicity indicator), at 2.08 µM; inhibition: at 2 µM, stronger effect = higher value, 0% TNFa-plus-vehicle, 100% no-TNFa wells.
The nature of experiment [2]: endothelial E-selectin expression blockers – imaging, HUVEC, immunofluorescence, MLSMR starter and 10KST1 sets, primary screen (AID 487;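 active = visually confirmed hit in the image check and inhibition above 20%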;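 as to inhibition: signal is fraction of cell area covered by stained E-selectin grains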;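 as to nuclei count: 100% = median nuclei count of all wells on the same plate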). Particulars: HUVEC TNFalpha-induced E-selectin immunofluorescence imaging, at 2 µM; inhibition: stronger effect = higher value; nuclei count: measured here: cell number, toxicity.
Experiment [3] is described as follows: Primary imaging screen for DUSP6 inhibitors that restore phospho-Erk in transfected HeLa cells, chemical complementation (AID 609;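 active = compounds giving at least 50% inhibition in the cell-based MKP-3 phosphatase rescue imaging test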;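 as to inhibition: phospho-Erk level distribution per well compared with pooled transfected vehicle control wells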). Particulars: HeLa MKP-3 transfected, phospho-Erk imaging KS statistic, at 10 µM, cells stimulated with TPA for 15 min.
The target in experiment [4] is Dual specificity protein phosphatase 6 (Homo sapiens) (UniProt Q16828). Described as above. Particulars: HeLa MKP-3 transfected, phospho-Erk imaging KS statistic; at 10 µM; stronger effect = higher value; cells stimulated with TPA for 15 min.
Experiment [5] concerns the target Voltage-gated potassium channel subunit beta-2 (Rattus norvegicus) (UniProt P62483). Kind of experiment: inhibitors of rat Kvbeta2 reductase activity – biochemical, NADPH fluorescence, primary screen (AID 622;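 active = fluorescence slope higher than the sample average by over 3 SD, cut at about -0.22 in these data, passing the limit was not always enough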;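 also: slope of raw intensity against log time taken from 70 to 1610 s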). Particulars: recombinant KvBeta, 4-cyanobenzaldehyde reduction, at 10 µM, stronger effect = higher value.
The target is the same in experiment [6]. Kind of experiment: enhancers of rat Kvbeta2 NADPH turnover – biochemical, NADPH fluorescence, primary screen (AID 623;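 active = NADPH fluorescence slope more negative than the mean of all samples by about 3 SD, 99.7% confidence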;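 also: fluorescence intensity change per second fitted from 20 to 320 s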). Particulars: Recombinant KvBeta, NADPH fluorescence decrease slope, 10 min; at 10 µM; stronger effect = lower value.
Experiment [7] concerns the target Muscarinic acetylcholine receptor M4 (Homo sapiens) (UniProt P08173). Kind of experiment: M4-linked GIRK flux change, two-sided – cell-based, HEK293 M4/GIRK, thallium flux, BTC-AM, M4 allosteric agonist project, primary screen (AID 625).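 Also: thallium influx through GIRK channels coupled to M4 in HEK293 cells with BTC-AM dye.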 The settings on record: at 10 µM, actives lie on both sides. A digest of the protocol: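 Material: M4/GIRK1/GIRK2 stable HEK293 cell line. Medium: pH 7.3 thallium assay buffer. Dosing: single compound concentration, 10 µM final. Schedule: 1 h dye loading, 2 min kinetic read. Measured by: kinetic fluorescence with BTC-AM dye. Read-out: post-addition slope, 15–24 s, of baseline-normalized fluorescence. Benchmarks: carbachol and DMSO controls.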

The nature of experiment [8]: inhibitors of larval lipid processing in zebrafish, primary screen, whole organism, PED6 fluorescence, gall bladder and intestine (AID 686;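 active = a full or partial loss of lipid-probe fluorescence in the fish gall bladder, intestine or both, judged by eye; inactive = no fluorescence loss, or compound toxic to the fish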;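 also: larvae 5 to 7 days old with five fish per well; signal comes from phospholipase A2 cleavage of quenched PED6 carried via bile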). The settings on record: Zebrafish larvae PED6 lipid processing, fluorescence scoring; screened at 20 µM (by protocol). An outline of the steps: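 System: live zebrafish larvae aged 5-7 days, whole organism; measure: graded gall bladder and intestinal fluorescence inhibition per well; incubation: overnight exposure; reagent: ingested quenched lipid PED6 at 100 nM; signal: By-eye fluorescence microscopy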

A short description of experiment [9]: loss of swimming-algae plug formation – whole organism, Chlamydomonas reinhardtii, WT vs cilia-less mutant, absorbance, 96-well, primary screen (AID 463189;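 active = inhibition at or above 50% relative to wild type and mutant plate controls; inactive = inhibition below 50%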;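 also: 0% = wild type cc124 cells in DMSO and 100% = ciliumless bld1 mutant cells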). Particulars: Chlamydomonas reinhardtii gravitaxis, OD600 absorbance, 2 days; at 10 µM; stronger effect = higher value.
[10] abbreviates: measured here: cell density z-score.
Setting [11] is: measured here: nuclear c-Myc green intensity z-score.
[12] abbreviates: measured here: nuclear pErk red intensity z-score, stronger effect = higher value.

Dual specificity protein phosphatase 6 (Homo sapiens), sequence (Q16828 whole entry, looked up): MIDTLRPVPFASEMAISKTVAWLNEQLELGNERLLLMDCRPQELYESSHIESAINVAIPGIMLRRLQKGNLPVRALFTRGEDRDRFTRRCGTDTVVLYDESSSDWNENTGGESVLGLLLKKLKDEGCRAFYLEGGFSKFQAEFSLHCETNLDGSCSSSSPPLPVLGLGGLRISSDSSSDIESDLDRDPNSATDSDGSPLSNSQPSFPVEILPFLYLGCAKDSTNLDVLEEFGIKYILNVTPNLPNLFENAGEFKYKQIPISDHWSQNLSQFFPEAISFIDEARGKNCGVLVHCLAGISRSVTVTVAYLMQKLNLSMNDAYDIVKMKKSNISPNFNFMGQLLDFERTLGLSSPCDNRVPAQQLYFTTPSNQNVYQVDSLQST
Muscarinic acetylcholine receptor M4 (Homo sapiens), sequence (P08173 whole entry, looked up): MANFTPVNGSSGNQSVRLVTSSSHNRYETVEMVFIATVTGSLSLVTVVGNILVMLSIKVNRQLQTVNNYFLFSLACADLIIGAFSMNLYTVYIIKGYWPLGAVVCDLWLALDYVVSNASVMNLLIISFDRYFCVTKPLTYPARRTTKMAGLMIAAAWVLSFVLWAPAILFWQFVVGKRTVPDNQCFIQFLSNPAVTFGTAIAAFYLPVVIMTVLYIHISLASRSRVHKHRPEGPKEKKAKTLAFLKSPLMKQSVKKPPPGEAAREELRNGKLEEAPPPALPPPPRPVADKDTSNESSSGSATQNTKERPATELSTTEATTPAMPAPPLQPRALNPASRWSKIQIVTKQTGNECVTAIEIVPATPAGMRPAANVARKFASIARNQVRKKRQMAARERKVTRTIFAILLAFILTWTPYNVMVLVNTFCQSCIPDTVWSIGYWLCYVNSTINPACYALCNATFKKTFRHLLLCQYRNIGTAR
Voltage-gated potassium channel subunit beta-2 (Rattus norvegicus), sequence (P62483 whole entry, looked up): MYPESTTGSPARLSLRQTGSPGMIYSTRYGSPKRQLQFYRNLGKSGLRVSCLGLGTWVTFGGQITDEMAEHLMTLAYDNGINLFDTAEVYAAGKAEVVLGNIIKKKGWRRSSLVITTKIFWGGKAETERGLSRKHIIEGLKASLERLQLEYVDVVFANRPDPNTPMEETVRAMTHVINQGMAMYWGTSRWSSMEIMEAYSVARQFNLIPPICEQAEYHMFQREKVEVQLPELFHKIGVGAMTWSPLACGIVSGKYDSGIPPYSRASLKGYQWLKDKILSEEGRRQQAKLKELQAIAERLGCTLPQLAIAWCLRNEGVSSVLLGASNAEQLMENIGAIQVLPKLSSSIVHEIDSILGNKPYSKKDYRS

In the case of `Cc1cc(C)n(-c2ncnc3sc(C)c(C)c23)n1`, in experiment [1], the cell count worked out at 577. The inhibition (usually the drop in the measured response relative to a control, in per cent) in experiment [1] was -0.8% (inactive); in experiment [2], -64.7% (inactive); in experiment [4] it was 19.8% (inactive); in [9], -1.64% (inactive). The compound further showed a nuclei count in [2] of 157%. In addition, the z-score in experiment [3] (setting [10]) is 0.455; in experiment [3] (setting [11]), 0.0261; in experiment [3] (setting [12]), 1.38. For the same compound, the fluorescence slope in experiment [5] was -0.293 (inactive); in [7] it was 0.00669 (inactive). In experiment [6], the NADPH fluorescence slope is -3.5e-05 (inactive). Moreover, in experiment [8], the outcome was inactive.

On to `c1nc(NC2CCCCC2)c2[nH]cnc2n1`, for which the cell count in experiment [1] is 743. Besides, the inhibition in [1] is -1.9% (inactive); in experiment [2], -76.5% (inactive); in [4], 9.91% (inactive); in [9], 3.23% (inactive). This compound registered a nuclei count in [2] of 168%. Besides, the z-score in experiment [3] (setting [10]) is -1.06; in experiment [3] (setting [11]), 0.0486; in experiment [3] (setting [12]), -0.156. Also, the values for the fluorescence slope in experiment [5] and in experiment [7] were -0.483 (inactive) and 0.00575 (inactive), respectively. The NADPH fluorescence slope in experiment [6] was -6.4e-05 (inactive). The call in experiment [8] was inactive.

As to `O=C(Nc1nnc(SCc2ccccc2F)s1)c1ccco1`, the cell count in experiment [1] was 600. For the same compound, the inhibition in experiment [1] was -10.3% (inactive); in experiment [2], -62.9% (inactive); in [4] it was 5.35% (inactive); in experiment [9], 39.5% (inactive). In [2], this compound returned a nuclei count of 109%. For the same compound, the z-score in experiment [3] (setting [10]) is -0.259; in experiment [3] (setting [11]) it was -0.419; in [3] (setting [12]) it was -0.101. For the same compound, the fluorescence slope in [5] was -0.502 (inactive); in experiment [7], 0.00604 (inactive). Also, in experiment [6], the NADPH fluorescence slope is -5.2e-05 (inactive). Besides, in experiment [8], the compound was called inactive.

`Cn1c(=O)c2c(nc(NCc3ccco3)n2Cc2ccccc2Cl)n(C)c1=O`: in [1], the cell count stood at 502. Moreover, the inhibition was -4.4% (inactive) in [1], -15.6% (inactive) in experiment [2], 12.8% (inactive) in [4] and -9.48% (inactive) in experiment [9]. Besides, in experiment [2], the nuclei count came to 92.2%. Also, the figures for the z-score in [3] (setting [10]), in [3] (setting [11]) and in [3] (setting [12]) were 0.653, -0.74 and 0.354, respectively. Also, the fluorescence slope is -0.463 (inactive) in experiment [5] and 0.00464 (inactive) in experiment [7]. Also, the NADPH fluorescence slope in experiment [6] is -2.4e-05 (inactive). The call in experiment [8] was inactive.

In the case of `CCSc1nc2sc3c(c2c2nnc(SCC(=O)NCc4ccco4)n12)CCCC3`, the cell count in experiment [1] turned out to be 550. For the same compound, the inhibition was -5.1% (inactive) in [1], -12.4% (inactive) in experiment [2], 1.9e-07% (inactive) in experiment [4] and 9.13% (inactive) in experiment [9]. Further, the nuclei count in experiment [2] is 178%. The z-score in experiment [3] (setting [10]) is -0.011; in [3] (setting [11]), -1.17; in [3] (setting [12]), -1.17. Also, the fluorescence slope was -0.399 (inactive) in experiment [5] and 0.00576 (inactive) in experiment [7]. For the same compound, the NADPH fluorescence slope in experiment [6] was -1.1e-05 (inactive). Further, the call in experiment [8] was inactive.

Take `N#C/C(=C\c1c(N2CCC(C(N)=O)CC2)nc2ccccn2c1=O)S(=O)(=O)c1ccccc1`: the cell count in [1] turned out to be 444. Also, the inhibition in experiment [1] is -3.7% (inactive); in experiment [2], -112% (inactive); in [4] it was 12.7% (inactive); in experiment [9], 4.15% (inactive). The compound also came in with a nuclei count in [2] of 144%. The z-score in experiment [3] (setting [10]) is 1.56; in experiment [3] (setting [11]), -0.902; in [3] (setting [12]), -1.07. The fluorescence slope in experiment [5] was -0.423 (inactive); in [7], 0.00437 (inactive). The NADPH fluorescence slope in experiment [6] was -2.9e-05 (inactive). The result in experiment [8] was inactive.

Turning to `CC(NC(=O)OCc1ccccc1)C(=O)OCN1C(=O)c2ccccc2C1=O` (stereo unspecified), the cell count in [1] is 519. The inhibition in [1] is -9.1% (inactive); in [2], -64.3% (inactive); in experiment [4], -3.97% (inactive); in experiment [9] it was 28% (inactive). Moreover, in experiment [2], the nuclei count was found to be 130%. For the same compound, the z-score is 0.544 in [3] (setting [10]), -1.4 in experiment [3] (setting [11]) and 0.638 in experiment [3] (setting [12]). In addition, the fluorescence slope was -0.391 (inactive) in experiment [5] and 0.00711 (inactive) in [7]. Besides, the NADPH fluorescence slope in experiment [6] is -4.8e-06 (inactive). Also, the result in [8] was inactive.
